Tested on: MS2 coat protein
Experiment: apparent Kd, MS2 coat protein; higher = weaker binding; RNA-MaP array; FMN 200 µM where present
Method in brief: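 SNAP-549-labelled MS2 coat protein, doubled from 0.7 or 1.5 nM to 3 µM, was titrated over designs transcribed by stalled E. coli RNA polymerase on Illumina sequencing-chip clusters. Titrations were run without and then with constant ligand in 100 mM Tris-HCl pH 7.5, 80 mM KCl, 4 mM MgCl2, BSA, DTT, yeast tRNA and Tween-20. The apparent Kd is the median of filtered per-cluster fits to green signal normalised to red-channel RNA signal and control-cluster median Fmax.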

[1] = designed as: OFF switch for flavin mononucleotide, no ligand
[2] = ligand present: flavin mononucleotide, designed as: OFF switch for flavin mononucleotide
[3] = designed as: ON switch for flavin mononucleotide, no ligand
[4] = ligand present: flavin mononucleotide, designed as: ON switch for flavin mononucleotide

| Sequence | apparent Kd [1] [nM] | apparent Kd [2] [nM] | apparent Kd [3] [nM] | apparent Kd [4] [nM] |
| --- | --- | --- | --- | --- |
| AACAGUAGAGGAUAUACAUGAGGAUCACCCAUGUGAUAAUUACGUGGCGUACCACGAAGUAGAAGGCUACUGGA | 65.6 | 316 |  |  |
| UGAGACCUCACAGGAUAUGCUGGACUUUGUCCAGCAGAAGGGUGAAAACAUGAGGAUCACCCAUGUAUGGUCUCCAAAUUUAAA |  |  | 187 | 13.6 |
| UGGUACAUCGCAGGAUAUCAUGUAGAUACAUGAGGAUCACCCAUGUCGAUGGAGACAUCGGAGAUUGAGAAGGGCGAUGUACCU |  |  | 907 | 41.1 |
| CGCUGUUGCGCAGGAUAUGCAUUGGAUUACAAUGCAGAAGGGCGAUUACAUGAGGAUCACCCAUGUGUAGACAGUGAAGAAGAG |  |  | 300 | 37.2 |
| GCGAAGGGAGGAUAUCCGCGCGCGCACAUGAGGAUCACCCAUGUGCGCGCGCGCGCGCGCGGAGAAGGCCCGGUGC | 16.4 | 13.4 |  |  |
| ACAUGCGGAUGAGGAUAUUCAUUCAUGAGGAUAGAAGAAGGCAUACAUGAGGAUCACCCAUGUAUACGCAUGAGGAUCCCUUAU | 24.8 | 32.7 |  |  |
| CCAUGUUAGCAGGAUAUGCUAUUAAUCUUUUAUGCAGAAGGGCUUACAUGAGGAUCACCCAUGUAUUAAGUCUU | 11.3 | 19.5 |  |  |
| CGACGAGUGGAGAAGGACUUUGACUAGUACAGGGUAGGAUAUCCACAUGAGGAUCACCCAUGUAGGAUACUUAUUGGGCCGCCU | 10.3 | 49 |  |  |
| CCGUUGAUAGGACAGGAUAUGACUGUCGUCACAUGAGGAUCACCCAUGUCCCGGCAAUGCCACCGUUAGAAGGGUCCCGUCUCGG |  |  | 18.8 | 19.2 |
| UCCUUGUCCUGAGGAUAUCCGUAGUGACCGAAAGGAGAAGGCAGGACAUGAGGAUCACCCAUGUACCCAGAAAACGUGCAGAGU | 48.1 | 525 |  |  |
| GUGAAACAUGAGGAUCACCCAUGUGAGGAUAUGUUUUAGUAAUGAUGAAAGUAAAUCUACAGAAGGCACAAUGG | 75.8 | 117 |  |  |
| GUACAUGAGCAGAAGGGCAUUUAAUUAGAUUUUUAUGUUGAUCAGAUAUGCAGGAUAUGUUAAACAUGAGGAUCACCCAUGUAC |  |  | 235 | 44.2 |
| GCGGUAUUGUAAGGAUAUACUCUGUGAUGAAGAGUAGAAGGUACUUACAUGAGGAUCACCCAUGUUUAACGUGAAAAUUACCGC |  |  | 26.5 | 16.7 |
| GUCAACUCGUGAGGAUAUACAACACUGCUUCGGCAGUGUAUUAAGAUCACAUGAGGAUCACCCAUGUAGAAGGCACGAGCUGAU | 14.4 | 214 |  |  |
| UUAAAUCAUGUAGGAUAUGCAUGGCGAAGCUACGCAGAAGGACAUGAGGAUCACCCAUGUUAUAGCGACCCAGUUCGGUUGCAA | 94.3 | 230 |  |  |
| GGCGAACAGGCUAACAUGAGGAUCACCCAUGUGGACUCAUGGUAGGAUAUGCUGUAGAAACUACAGCAGAAGGGCCGGUGAGCC |  |  | 66.1 | 294 |
| UUGGACGUCGUAGGAUAUGUAGGAUAUACCUACAUGAGGAUCACCCAUGUUGACAUGGAAGAAGGACAGAAGGACGAUGUCCAU |  |  | 439 | 153 |
| UUUGCAUUCCGAGGAUAUUCAUUUAAUGACUUCACAUGAGGAUCACCCAUGUGGCGCUUGCGCCGGGAGAAGGCGGUUUGCUUU |  |  | 25.6 | 24.1 |

| Sequence | apparent Kd [1] [nM] | apparent Kd [2] [nM] | apparent Kd [3] [nM] | apparent Kd [4] [nM] |
| --- | --- | --- | --- | --- |
| AAACACGGACAUGAGGAUCACCCAUGUGGCGAAAGCCUUGGAAGAAGGCCGUAUGCAAAGCAUACGGAGGAUAUUCAUACCGUG |  |  | 15.6 | 5.85 |
| CAGAAGUCAGGAUAUGCAUGGCGGGACUUGCGUCGUGGCGUGCAGAAGGGACAUGAGGAUCACCCAUGUAAAGG | 174 | 300 |  |  |
| AGCUGACGAGGAUAUACAUGAGGAUCACCCAUGUUGGUCAAGCGACGAUAGUCGCAAUGUAGAAGGUGUCAGCU | 138 | 565 |  |  |
| ACGACGAAAGUCGAACGAUGUAGCAGAAGGACAUGAGGAUCACCCAUGUCAGCUGUAACAGCCAUGUAGGAUAUGCUACAUCGG | 4.37 | 5.85 |  |  |
| AUACCACGAGGAUAUCGUCUAUUUCACAUGAGGAUCACCCAUGUUAUCUUUGUUUCGUUUCGAGAAGGCGUGUUUU | 33.1 | 23.2 |  |  |
| UAUUACAGAUAAGGAUAUUGACAUGAGGAUCACCCAUGUAUUUGGGAAUGUUUACUGAAUUCUUACGAGAAGGUAUACGUACUU | 128 | 98.7 |  |  |
| CUUUCGUGAGGAUAUGUGGCUUCGAUCGUGAGAUCGAAACUACAGAAGGCACAUGAGGAUCACCCAUGUUCCUC | 33.9 | 540 |  |  |
| UCAUGGAAGCAGGAUAUGCUUGUUUAAUUGUUUGCAGAAGGGCUAACAUGAGGAUCACCCAUGUAAGAGGUCUA | 45.8 | 34.1 |  |  |
| GGAUAUAACGUAGGAUAUCUGAGAAAUAGAUGAAGAGAAGGACGACAUGAGGAUCACCCAUGUGAUCUAUCAAUAUUAUACAUG | 452 | 749 |  |  |
| CAGGUAGACUGAGGAUAUACAAUAAACAGCUAGUCUAUCUAGCUGCCUACAUGAGGAUCACCCAUGUAGAAGGCAGUCUGCCUG | 16.2 | 16.6 |  |  |
| UUUUAACAUGAGGAUCACCCAUGUGAGGAUAUCGAAAUUUAUAUUAAUAUUUUUAAUUCGAGAAGGCACAUUUU | 116 | 118 |  |  |
| AUGCUAGUGUGAGGAUAUACAUGAGGAUCACCCAUGUGUCCGAAGUACCGGACAUGAGGUACGUCGUAGAAGGUACAUUAGCAU | 21 | 102 |  |  |
| AUAAUGUGAGGAUAUACAUGAGGAUCACCCAUGUAAUUAAAUCGGAGAGCCACAUUUCGUAGAAGGUACAUUUA | 20.7 | 22.6 |  |  |
| UUCGCUAAGGUGUAGCGAGACUUGCAAGAAGGGUGAUGCACAUGAGGAUCACCCAUGUAAGCCUUACAGGAUAUUGCUUGCCGA |  |  | 600 | 220 |
| AAUUGAAACGUAGGAUAUCGCACAAAUCUAAAACGAGAAGGACGUACAUGAGGAUCACCCAUGUUAAAUGGUGUAGAUUAGAUG | 543 | 636 |  |  |
| CCUCGACAUGAGGAUCACCCAUGUCAGGAUAUUGUGUUUUUGGUUUUUUACCUUUAGGCAAGAAGGGAUGUGUG | 16 | 21.4 |  |  |
| AUCCAUUGAGAGAAGGGAGUACAUGAGGAUCACCCAUGUGGUCGUUCAUACUCAGGAUAUCUAACUGGGUUAGUGGCGCACGCC | 166 | 367 |  |  |
| AAGAAACAUGAGGAUCACCCAUGUGAGGAUAUGAUGCGAAUUAUGUAUGUAGUAAGCAUCAGAAGGCACAAAGG | 127 | 203 |  |  |

From the EternaBench riboswitch data
